Measurements: article PMC4306484 (ACS Chemical Neuroscience, 2014)
Marks after values point to notes of the source that are not given here.

Assays:
mGlu4 = mGlu4 (Rattus norvegicus, UniProt P31423); test: Thallium flux assay, cells expressing mGlu4 and GIRK1/2; type: cell-based; conditions: GIRK assay
SC-CA1 synapse = test: Extracellular field potential recordings; design: species or system C57BL6/J mice; conditions: for effect on fEPSP slope: agonist alone: 3 μM LSP1-2111, 1 μM DCPG or 30 μM LSP4-2022
Procedure, shortened: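 Coronal hippocampal slices (400 μm) from six-week-old male mice anesthetized with isoflurane, cut in ice-cold sucrose solution. Slices recovered in NMDG-HEPES (15 min, 32 °C), then in ACSF (≥1 h, RT), and were perfused with 32 °C ACSF. CA1 stratum radiatum recordings used paired pulses (100 μs, 20 ms apart, 0.05 Hz). After 10 min baseline, drugs in ACSF were given for 5 or 10 min; PAM was preapplied 5 min, then coapplied with agonist. Slopes from three sweeps were averaged and normalized to predrug baseline. Paired-pulse ratio was second/first slope. N = 3–4; mean ± SEM.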

rat mGlu8 [1] = biological target: T1, rat mGlu8 (Rattus norvegicus, UniProt P70579); test: Thallium flux assay, HEK293 cells expressing rat mGlu8 and GIRK1/2 channels; type: cell-based
human mGlu4 = human mGlu4 (Homo sapiens, UniProt Q14833); test: Calcium mobilization assay, human mGlu4/Gqi5/CHO cells; type: cell-based; conditions: for Kb / log α (affinity cooperativity) / log β (efficacy cooperativity) / α / β: calcium assay
rat mGlu7 = rat mGlu7 (Rattus norvegicus, UniProt P35400); test: Calcium mobilization assay, rat mGlu7/Gα15/HEK cells; type: cell-based; conditions: for Kb / log α (affinity cooperativity) / log β (efficacy cooperativity) / log τB / α / β / τB: calcium assay
rat mGlu8 [2] = biological target: T1, rat mGlu8; test: Calcium mobilization assay, rat mGlu8/Gα15/HEK cells; type: cell-based; conditions: for Kb / log α (affinity cooperativity) / log β (efficacy cooperativity) / log τB / α / β / τB: calcium assay
rat mGlu2 = rat mGlu2 (Rattus norvegicus, UniProt P31421); test: Fold-shift assay in rat mGlu2/Gα15-expressing cells; type: cell-based; conditions: listed as VU0155094
rat mGlu2, sequence (P31421 19-872): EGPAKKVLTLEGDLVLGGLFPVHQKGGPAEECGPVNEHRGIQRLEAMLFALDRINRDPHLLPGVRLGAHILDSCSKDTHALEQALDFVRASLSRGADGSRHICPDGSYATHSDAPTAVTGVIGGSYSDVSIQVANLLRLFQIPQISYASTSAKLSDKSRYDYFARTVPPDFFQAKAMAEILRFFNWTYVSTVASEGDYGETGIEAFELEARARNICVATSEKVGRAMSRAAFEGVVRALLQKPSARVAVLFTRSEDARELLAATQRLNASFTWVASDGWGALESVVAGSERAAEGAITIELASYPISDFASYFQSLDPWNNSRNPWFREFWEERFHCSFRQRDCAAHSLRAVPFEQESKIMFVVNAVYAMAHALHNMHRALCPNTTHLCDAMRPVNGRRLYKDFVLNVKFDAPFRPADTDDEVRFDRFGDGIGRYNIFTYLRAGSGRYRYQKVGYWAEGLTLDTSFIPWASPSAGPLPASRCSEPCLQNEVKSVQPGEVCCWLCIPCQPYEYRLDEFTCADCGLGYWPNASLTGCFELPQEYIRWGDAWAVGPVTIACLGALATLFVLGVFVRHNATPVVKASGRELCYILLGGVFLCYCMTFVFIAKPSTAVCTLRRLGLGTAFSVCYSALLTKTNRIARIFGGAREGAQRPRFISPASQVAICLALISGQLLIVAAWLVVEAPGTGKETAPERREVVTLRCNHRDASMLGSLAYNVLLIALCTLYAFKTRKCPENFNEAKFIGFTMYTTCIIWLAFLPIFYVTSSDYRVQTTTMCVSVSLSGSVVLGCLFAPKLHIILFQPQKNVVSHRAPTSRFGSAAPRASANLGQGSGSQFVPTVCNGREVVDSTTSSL

human mGlu4, sequence (Q14833 33-912): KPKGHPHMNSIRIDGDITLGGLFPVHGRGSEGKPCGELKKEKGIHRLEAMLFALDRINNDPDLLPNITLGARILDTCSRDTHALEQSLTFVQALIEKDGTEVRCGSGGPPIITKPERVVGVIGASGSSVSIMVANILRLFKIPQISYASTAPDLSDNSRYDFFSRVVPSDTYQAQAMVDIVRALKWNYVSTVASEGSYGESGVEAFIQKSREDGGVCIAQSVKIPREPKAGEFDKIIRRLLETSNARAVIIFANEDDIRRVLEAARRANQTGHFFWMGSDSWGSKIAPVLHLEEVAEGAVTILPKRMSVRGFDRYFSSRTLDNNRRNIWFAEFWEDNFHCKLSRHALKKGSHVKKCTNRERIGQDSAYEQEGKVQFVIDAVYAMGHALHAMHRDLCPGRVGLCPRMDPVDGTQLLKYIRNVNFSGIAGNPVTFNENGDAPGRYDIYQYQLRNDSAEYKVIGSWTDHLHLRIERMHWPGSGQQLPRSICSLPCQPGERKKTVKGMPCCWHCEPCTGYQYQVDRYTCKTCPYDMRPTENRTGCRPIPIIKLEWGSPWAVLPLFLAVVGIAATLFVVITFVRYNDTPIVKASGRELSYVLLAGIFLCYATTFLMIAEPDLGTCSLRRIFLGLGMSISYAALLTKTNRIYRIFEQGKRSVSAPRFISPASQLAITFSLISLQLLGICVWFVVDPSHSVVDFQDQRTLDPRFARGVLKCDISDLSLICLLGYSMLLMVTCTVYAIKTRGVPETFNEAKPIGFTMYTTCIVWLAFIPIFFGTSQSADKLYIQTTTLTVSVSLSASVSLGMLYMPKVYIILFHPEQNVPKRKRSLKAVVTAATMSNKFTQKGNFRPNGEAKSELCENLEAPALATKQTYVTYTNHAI
rat mGlu7, sequence (P35400 35-915): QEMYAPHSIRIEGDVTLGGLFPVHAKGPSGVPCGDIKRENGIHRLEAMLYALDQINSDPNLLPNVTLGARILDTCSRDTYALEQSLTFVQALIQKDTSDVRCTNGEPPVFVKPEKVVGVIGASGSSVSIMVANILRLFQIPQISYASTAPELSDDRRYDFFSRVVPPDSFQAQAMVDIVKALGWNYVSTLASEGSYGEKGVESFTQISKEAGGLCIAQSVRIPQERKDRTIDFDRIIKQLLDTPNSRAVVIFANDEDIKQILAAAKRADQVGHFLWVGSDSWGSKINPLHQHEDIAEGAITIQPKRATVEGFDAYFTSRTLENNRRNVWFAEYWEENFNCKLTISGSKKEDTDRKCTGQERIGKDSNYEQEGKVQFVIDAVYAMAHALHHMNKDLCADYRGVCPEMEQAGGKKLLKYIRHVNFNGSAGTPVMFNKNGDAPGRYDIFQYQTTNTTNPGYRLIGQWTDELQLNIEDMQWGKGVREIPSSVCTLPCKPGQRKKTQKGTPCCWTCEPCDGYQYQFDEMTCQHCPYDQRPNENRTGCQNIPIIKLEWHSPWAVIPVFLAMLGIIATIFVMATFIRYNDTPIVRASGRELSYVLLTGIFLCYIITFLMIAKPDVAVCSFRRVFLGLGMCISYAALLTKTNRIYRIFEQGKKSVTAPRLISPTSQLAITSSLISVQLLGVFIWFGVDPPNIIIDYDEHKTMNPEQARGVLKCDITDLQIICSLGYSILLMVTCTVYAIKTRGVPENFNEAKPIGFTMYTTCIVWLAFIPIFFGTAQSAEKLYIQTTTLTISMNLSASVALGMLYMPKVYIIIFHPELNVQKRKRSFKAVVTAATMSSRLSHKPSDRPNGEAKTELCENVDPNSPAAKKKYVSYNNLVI
mGlu4, sequence (P31423 33-912): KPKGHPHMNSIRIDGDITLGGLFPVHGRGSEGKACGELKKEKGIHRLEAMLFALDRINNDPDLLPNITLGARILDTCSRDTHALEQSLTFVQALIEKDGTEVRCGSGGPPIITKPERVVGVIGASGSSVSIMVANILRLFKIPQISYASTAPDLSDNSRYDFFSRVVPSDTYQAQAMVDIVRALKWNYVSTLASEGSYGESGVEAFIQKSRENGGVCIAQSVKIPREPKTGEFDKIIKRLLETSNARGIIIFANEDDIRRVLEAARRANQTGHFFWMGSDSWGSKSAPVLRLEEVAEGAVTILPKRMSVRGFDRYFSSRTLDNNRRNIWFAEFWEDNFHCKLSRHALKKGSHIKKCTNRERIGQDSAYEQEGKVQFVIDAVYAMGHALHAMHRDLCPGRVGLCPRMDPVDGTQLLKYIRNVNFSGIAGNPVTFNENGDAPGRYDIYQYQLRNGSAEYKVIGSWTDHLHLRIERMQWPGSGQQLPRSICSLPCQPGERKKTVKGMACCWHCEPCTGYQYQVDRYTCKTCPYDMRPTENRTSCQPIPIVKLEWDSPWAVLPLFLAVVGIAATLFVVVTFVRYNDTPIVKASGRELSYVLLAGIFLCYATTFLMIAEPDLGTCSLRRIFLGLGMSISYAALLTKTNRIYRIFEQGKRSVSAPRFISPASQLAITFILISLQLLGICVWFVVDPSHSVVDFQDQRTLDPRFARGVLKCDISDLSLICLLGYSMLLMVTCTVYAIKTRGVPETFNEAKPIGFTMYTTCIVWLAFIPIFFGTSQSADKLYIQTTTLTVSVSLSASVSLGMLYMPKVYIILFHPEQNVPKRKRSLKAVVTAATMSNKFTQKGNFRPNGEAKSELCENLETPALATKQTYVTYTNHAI
T1 sequence (P70579 34-908): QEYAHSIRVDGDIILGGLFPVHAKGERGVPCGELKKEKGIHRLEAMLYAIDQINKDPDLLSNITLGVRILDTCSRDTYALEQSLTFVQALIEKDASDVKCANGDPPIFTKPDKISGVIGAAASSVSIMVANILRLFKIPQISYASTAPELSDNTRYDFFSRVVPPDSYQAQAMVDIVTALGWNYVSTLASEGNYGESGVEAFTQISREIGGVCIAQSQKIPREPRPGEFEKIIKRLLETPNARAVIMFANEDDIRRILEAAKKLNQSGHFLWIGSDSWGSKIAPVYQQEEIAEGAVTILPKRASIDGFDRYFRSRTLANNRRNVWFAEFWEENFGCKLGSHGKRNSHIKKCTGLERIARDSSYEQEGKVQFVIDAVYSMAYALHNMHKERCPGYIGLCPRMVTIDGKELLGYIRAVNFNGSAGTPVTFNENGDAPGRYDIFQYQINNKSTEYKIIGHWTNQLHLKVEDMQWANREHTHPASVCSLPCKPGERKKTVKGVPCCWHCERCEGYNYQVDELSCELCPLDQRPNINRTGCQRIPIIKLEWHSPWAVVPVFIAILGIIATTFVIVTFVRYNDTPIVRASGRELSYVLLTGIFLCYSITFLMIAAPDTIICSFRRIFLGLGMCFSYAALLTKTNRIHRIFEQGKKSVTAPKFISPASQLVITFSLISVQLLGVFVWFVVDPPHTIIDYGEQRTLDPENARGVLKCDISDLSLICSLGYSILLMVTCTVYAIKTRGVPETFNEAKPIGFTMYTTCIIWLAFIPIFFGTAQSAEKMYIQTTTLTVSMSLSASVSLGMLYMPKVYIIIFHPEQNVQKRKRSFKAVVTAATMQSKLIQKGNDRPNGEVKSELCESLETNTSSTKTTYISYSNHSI

With `O=C(Nc1ccc(Oc2ccc(Cl)cn2)c(Cl)c1)c1ccccn1` [Compound 20, N-(3-chloro-4-((5-chloropyridin-2-yl)oxy)phenyl)picolinamide] the “log αβ (combined cooperativity)” value (mGlu4; agonist Glu) was 0.54 ± 0.06 ^i, the αβ (mGlu4; agonist Glu) was 3.5 and the “log αβ (combined cooperativity)” value (mGlu4; agonist L-AP4) was 0.58 ± 0.04 ^j. For the same molecule, the αβ (mGlu4; agonist L-AP4) was 3.8, the “log αβ (combined cooperativity)” value (mGlu4; agonist LSP4-2022) was 0.54 ± 0.003 ^k and the αβ (mGlu4; agonist LSP4-2022) was 3.5. It also gave a Kb (mGlu4; agonist Glu) of 0.306 µM, a Kb (mGlu4; agonist L-AP4) of 0.304 µM and a Kb (mGlu4; agonist LSP4-2022) of 0.268 µM.
In the case of `COc1cc(C(O)P(=O)(O)CC[C@H](N)C(=O)O)cc([N+](=O)[O-])c1O` (stereo partly drawn) [LSP1-2111, (2S)-2-amino-4-[hydroxy[hydroxy(4-hydroxy-3-methoxy-5-nitro-phenyl)methyl]phosphoryl]butanoic acid], the “effect on fEPSP slope” value (SC-CA1 synapse) is reported as “has no effect on fEPSP slope”.
With `COC(=O)c1ccc(-n2c(C)cc(C(=O)CSc3ccc(NC(C)=O)cc3)c2C)cc1` [Compound 1, methyl 4-(3-(2-((4-acetamidophenyl)thio)acetyl)-2,5-dimethyl-1H-pyrrol-1-yl)benzoate] the EC50 (rat mGlu8 [1]) was 1.62 µM, the “agonist activity in the absence of glutamate” value (rat mGlu8 [1]) was “did not exhibit agonist activity” and the Kb (human mGlu4; KB, agonist Glu) was 13.3 µM. The Kb (human mGlu4; KB, agonist L-AP4) was 13.2 µM, the Kb (human mGlu4; KB, agonist LSP4-2022) was 10.6 µM and the “log α (affinity cooperativity)” value (human mGlu4; agonist Glu) was 0.28 ± 0.07. The “log β (efficacy cooperativity)” value (human mGlu4; agonist Glu) was 0.16 ± 0.08 ^f ^h, the α (human mGlu4; agonist Glu) was 1.9 and the β (human mGlu4; agonist Glu) was 1.4. The “log α (affinity cooperativity)” value (human mGlu4; agonist L-AP4) was “–0.15 ± 0.30 ^k”, the “log β (efficacy cooperativity)” value (human mGlu4; agonist L-AP4) was 0.67 ± 0.27 ^f ^i and the α (human mGlu4; agonist L-AP4) was 0.71. The β (human mGlu4; agonist L-AP4) was 4.7, the “log α (affinity cooperativity)” value (human mGlu4; agonist LSP4-2022) was 0.17 ± 0.13 ^l and the “log β (efficacy cooperativity)” value (human mGlu4; agonist LSP4-2022) was 0.33 ± 0.07 ^j. It also gave a α (human mGlu4; agonist LSP4-2022) of 1.5, a β (human mGlu4; agonist LSP4-2022) of 2.1 and a Kb (human mGlu4; pKB, agonist L-AP4, eq 2) of 13.2 µM. For the same molecule, the Kb (rat mGlu7; KB, agonist LSP4-2022) was 8 µM, the “fold greater modulator affinity with L-AP4 than with glutamate as agonist” value (rat mGlu7; calcium) was 4 fold and the “log α (affinity cooperativity)” value (rat mGlu7; agonist Glu) was 0.58 ± 0.13. For the same molecule, the “log β (efficacy cooperativity)” value (rat mGlu7; agonist Glu) was 0.68 ± 0.12 ^g ^h, the “log τB” value (rat mGlu7; agonist Glu) was “–0.17 ± 0.03” and the α (rat mGlu7; agonist Glu) was 3.8. The β (rat mGlu7; agonist Glu) was 4.8, the τB (rat mGlu7; agonist Glu) was 0.81 and the “log α (affinity cooperativity)” value (rat mGlu7; agonist L-AP4) was 0.39 ± 0.21. The “log β (efficacy cooperativity)” value (rat mGlu7; agonist L-AP4) was 0.07 ± 0.03 ^g ^i, the “log τB” value (rat mGlu7; agonist L-AP4) was “–0.09 ± 0.04” and the α (rat mGlu7; agonist L-AP4) was 2.4. For the same molecule, the β (rat mGlu7; agonist L-AP4) was 1.2, the “log α (affinity cooperativity)” value (rat mGlu7; agonist LSP4-2022) was 0.82 ± 0.26 ^l and the “log β (efficacy cooperativity)” value (rat mGlu7; agonist LSP4-2022) was “–0.10 ± 0.10 ^g ^j”. For the same molecule, the “log τB” value (rat mGlu7; agonist LSP4-2022) was “–0.22 ± 0.06”, the α (rat mGlu7; agonist LSP4-2022) was 6.6 and the β (rat mGlu7; agonist LSP4-2022) was 0.8. The τB (rat mGlu7; agonist LSP4-2022) was 0.61, the Kb (rat mGlu7; pKB, agonist Glu, eq 2) was 17 µM and the Kb (rat mGlu7; pKB, agonist L-AP4, eq 2) was 4.17 µM. For the same molecule, the Kb (rat mGlu8 [2]; agonist Glu) was 8.6 µM, the Kb (rat mGlu8 [2]; agonist L-AP4) was 14.7 µM and the Kb (rat mGlu8 [2]; agonist LSP4-2022) was 14 µM. The “log α (affinity cooperativity)” value (rat mGlu8 [2]; agonist Glu) was 0.61 ± 0.39, the “log β (efficacy cooperativity)” value (rat mGlu8 [2]; agonist Glu) was 0.08 ± 0.02 ^h and the “log τB” value (rat mGlu8 [2]; agonist Glu) was “–0.12 ± 0.03”. For the same molecule, the α (rat mGlu8 [2]; agonist Glu) was 4.1, the β (rat mGlu8 [2]; agonist Glu) was 1.2 and the τB (rat mGlu8 [2]; agonist Glu) was 0.75. The “log α (affinity cooperativity)” value (rat mGlu8 [2]; agonist L-AP4) was 0.92 ± 0.08 ^k, the “log β (efficacy cooperativity)” value (rat mGlu8 [2]; agonist L-AP4) was 0.05 ± 0.03 ^i and the “log τB” value (rat mGlu8 [2]; agonist L-AP4) was “–0.14 ± 0.04”. The α (rat mGlu8 [2]; agonist L-AP4) was 8.3, the β (rat mGlu8 [2]; agonist L-AP4) was 1.1 and the τB (rat mGlu8 [2]; agonist L-AP4) was 0.73. The “log α (affinity cooperativity)” value (rat mGlu8 [2]; agonist LSP4-2022) was 0.93 ± 0.06 ^l, the “log β (efficacy cooperativity)” value (rat mGlu8 [2]; agonist LSP4-2022) was 0.05 ± 0.06 ^j and the “log τB” value (rat mGlu8 [2]; agonist LSP4-2022) was “–0.10 ± 0.06”. The α (rat mGlu8 [2]; agonist LSP4-2022) was 8.6, the β (rat mGlu8 [2]; agonist LSP4-2022) was 1.1 and the τB (rat mGlu8 [2]; agonist LSP4-2022) was 0.80. For the same molecule, the “shift of glutamate concentration-response (PAM or NAM activity) at mGlu2” value (rat mGlu2) was “inactive” and the “effect on paired-pulse ratio” value (SC-CA1 synapse; PAM and LSP4-2022 applied together) was “increases the paired-pulse ratio”.
In the case of `N[C@@H](CCP(=O)(O)C(O)c1ccc(OCC(=O)O)cc1)C(=O)O` (stereo partly drawn) [LSP4-2022, (2S)-2-amino-4-(((4-(carboxymethoxy)phenyl)(hydroxy)methyl)(hydroxy)phosphoryl)butanoic acid, reference compound], the “Fold ΔpKA vs. Glu (fold higher affinity than glutamate)” value (human mGlu4; calcium) is reported as 9 fold, the “fold lower affinity compared to glutamate” value (rat mGlu8 [2]; calcium) is reported as 10 fold and the “effect on paired-pulse ratio” value (SC-CA1 synapse; 30 μM LSP4-2022 alone) is reported as “causes an increase in paired-pulse ratio”. For the same molecule, the “effect on fEPSP slope” value (SC-CA1 synapse) was “causes a decrease in the fEPSP slope”.
`N[C@H](C(=O)O)c1ccc(C(=O)O)c(C(=O)O)c1` [DCPG, (S)-3,4-dicarboxyphenylglycine] was tested, and the “effect on fEPSP slope” value (SC-CA1 synapse) was “has no effect on fEPSP slope”.
